Laboratory results reported in ChEMBL document CHEMBL3774328, “Optimization by Molecular Fine Tuning of Dihydro-β-agarofuran Sesquiterpenoids as Reversers of P-Glycoprotein-Mediated Multidrug Resistance” (J Med Chem, 2016).

Tests used:
[1] = molecular target: T1, ATP-dependent translocase ABCB1 (Homo sapiens, UniProt P08183); assay: Inhibition of human MDR1 expressed in mouse NIH/3T3 cells assessed as inhibition of daunomycin efflux incubated for 30 mins by flow cytometry; assay type: cell-based, NIH3T3
T1 sequence (P08183 whole entry): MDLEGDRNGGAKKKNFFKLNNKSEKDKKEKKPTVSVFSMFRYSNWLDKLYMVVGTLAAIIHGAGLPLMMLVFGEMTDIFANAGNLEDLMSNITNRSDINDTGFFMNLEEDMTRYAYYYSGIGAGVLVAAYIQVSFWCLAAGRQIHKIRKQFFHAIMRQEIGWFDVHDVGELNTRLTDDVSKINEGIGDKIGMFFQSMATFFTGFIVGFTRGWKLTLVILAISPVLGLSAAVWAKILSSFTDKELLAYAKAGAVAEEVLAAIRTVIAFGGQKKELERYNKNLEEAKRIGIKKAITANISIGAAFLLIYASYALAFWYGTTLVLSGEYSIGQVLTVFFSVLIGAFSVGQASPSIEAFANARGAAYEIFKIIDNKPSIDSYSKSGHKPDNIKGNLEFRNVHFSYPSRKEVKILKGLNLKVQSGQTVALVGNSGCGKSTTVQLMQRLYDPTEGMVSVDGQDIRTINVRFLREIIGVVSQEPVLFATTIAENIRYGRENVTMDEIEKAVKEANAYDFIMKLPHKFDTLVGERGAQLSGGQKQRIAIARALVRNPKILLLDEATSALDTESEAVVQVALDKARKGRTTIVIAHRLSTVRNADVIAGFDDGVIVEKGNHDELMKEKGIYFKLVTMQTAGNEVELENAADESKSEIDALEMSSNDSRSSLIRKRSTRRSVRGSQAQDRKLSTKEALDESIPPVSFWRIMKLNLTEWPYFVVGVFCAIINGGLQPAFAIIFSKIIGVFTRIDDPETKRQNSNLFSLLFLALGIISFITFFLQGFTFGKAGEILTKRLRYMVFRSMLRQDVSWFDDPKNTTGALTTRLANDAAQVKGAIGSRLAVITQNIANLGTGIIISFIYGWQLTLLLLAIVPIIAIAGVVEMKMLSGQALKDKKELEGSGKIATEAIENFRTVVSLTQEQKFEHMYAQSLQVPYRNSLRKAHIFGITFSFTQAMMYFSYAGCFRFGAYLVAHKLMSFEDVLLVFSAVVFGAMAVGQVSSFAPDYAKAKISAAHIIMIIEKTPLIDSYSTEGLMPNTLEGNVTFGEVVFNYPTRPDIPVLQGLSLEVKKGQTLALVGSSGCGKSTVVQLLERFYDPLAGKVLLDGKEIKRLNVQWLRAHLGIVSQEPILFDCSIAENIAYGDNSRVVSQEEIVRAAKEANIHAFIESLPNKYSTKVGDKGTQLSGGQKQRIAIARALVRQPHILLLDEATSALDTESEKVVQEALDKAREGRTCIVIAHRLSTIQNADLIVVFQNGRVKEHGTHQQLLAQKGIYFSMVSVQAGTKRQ
Summary of the method: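 Ki for DNM efflux. MDR1-G185 NIH-3T3 cells were incubated 30 min at 37 °C with DNM (2 μM) and varying compound concentrations, then read by flow cytometry. Fluorescence was converted to % P-gp inhibition, normalized to cells treated with 5 mM sodium orthovanadate (100%). Ki was fitted from I = (Imax × S)/(Ki + S). Mean ± SD of three independent experiments in triplicate.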

[2] = Intrinsic cytotoxicity against mouse NIH/3T3 cells transfected with human MDR1 by MTT assay; assay type: ADME, cell-based, NIH3T3
Summary of the method: (§1)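 Intrinsic cytotoxicity was measured by MTT in parental NIH-3T3 and MDR1-G185 cells. CC50 came from a four-parameter logistic fit. The top tested concentration was 60 μM, limited by DMSO toxicity, and growth at 60 μM is given as % of untreated control. Mean ± SD of three independent experiments in duplicate.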

[3] = Intrinsic cytotoxicity against mouse NIH/3T3 cells by MTT assay; assay type: cell-based, NIH3T3; summary of the method: as §1
[4] = Intrinsic cytotoxicity against mouse NIH/3T3 cells transfected with human MDR1 assessed as cell growth at 60 uM by MTT assay; assay type: ADME, cell-based, NIH3T3; settings: read-out: Activity; summary of the method: as §1
[5] = molecular target: T1, ATP-dependent translocase ABCB1; assay: Inhibition of human MDR1 expressed in mouse NIH/3T3 cells assessed as reduction in daunomycin IC50 at 1 uM by MTT assay; assay type: cell-based; settings: nih3t3, 1 µM
Summary of the method: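 Parental NIH-3T3 and MDR1-G185 cells were grown in DMEM with 10% iFBS. They were exposed to increasing DNM or VLB (up to 500 ng/mL) with or without compound at fixed 1, 3 or 10 μM. Growth was read by MTT, and IC50 came from a four-parameter logistic fit. Mean ± SD of two independent experiments in triplicate.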

[6] = molecular target: T1, ATP-dependent translocase ABCB1; assay: Inhibition of human MDR1 expressed in mouse NIH/3T3 cells assessed as reduction in daunomycin IC50 at 3 uM by MTT assay; assay type: cell-based; settings: nih3t3, 3 µM
Summary of the method: (§2)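 Parental NIH-3T3 and MDR1-G185 cells were grown in DMEM with 10% iFBS. They were exposed to increasing DNM or VLB (up to 500 ng/mL) with or without compound at fixed 1, 3 or 10 μM. Growth was read by MTT, and IC50 came from a four-parameter logistic fit. Reversal index = IC50 without compound / IC50 with compound in MDR1 cells. Mean ± SD of two independent experiments in triplicate.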

[7] = molecular target: T1, ATP-dependent translocase ABCB1; assay: Inhibition of human MDR1 expressed in mouse NIH/3T3 cells assessed as reduction in daunomycin IC50 at 10 uM by MTT assay; assay type: cell-based; settings: nih3t3, 10 µM; summary of the method: as §2
[8] = molecular target: T1, ATP-dependent translocase ABCB1; assay: Inhibition of human MDR1 expressed in mouse NIH/3T3 cells assessed as reduction in vinblastine IC50 at 1 uM by MTT assay; assay type: cell-based; settings: nih3t3, 1 µM; summary of the method: as §2
[9] = molecular target: T1, ATP-dependent translocase ABCB1; assay: Inhibition of human MDR1 expressed in mouse NIH/3T3 cells assessed as reduction in vinblastine IC50 at 3 uM by MTT assay; assay type: cell-based; settings: nih3t3, 3 µM; summary of the method: as §2
[10] = molecular target: T1, ATP-dependent translocase ABCB1; assay: Inhibition of human MDR1 expressed in mouse NIH/3T3 cells assessed as reduction in vinblastine IC50 at 10 uM by MTT assay; assay type: cell-based; settings: nih3t3, 10 µM; summary of the method: as §2
[11] = molecular target: T1, ATP-dependent translocase ABCB1; assay: Potency index, ratio of daunomycin reversal index to compound reversal index for human MDR1 expressed in mouse NIH/3T3 cells at 1 uM; assay type: cell-based; settings: nih/3t3, 1 µM
Summary of the method: (§3)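 Each RI comes from the MTT dose-response of DNM or VLB (up to 500 ng/mL), with or without modulator.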

[12] = molecular target: T1, ATP-dependent translocase ABCB1; assay: Potency index, ratio of vinblastine reversal index to compound reversal index for human MDR1 expressed in mouse NIH/3T3 cells at 1 uM; assay type: cell-based; settings: nih/3t3, 1 µM; summary of the method: as §3
[13] = Intrinsic cytotoxicity against mouse NIH/3T3 cells assessed as cell growth at 60 uM by MTT assay; assay type: cell-based, NIH3T3; settings: read-out: Activity; summary of the method: as §1

SMILES	Ki [1] [µM]	CC50 [2] [µM]	CC50 [3] [µM]	viability at 60 µM [4] [%]	fold change (FC) [5]	fold change (FC) [6]	fold change (FC) [7]	fold change (FC) [8]	fold change (FC) [9]	fold change (FC) [10]	Ratio [11]	Ratio [12]	viability at 60 µM [13] [%]
CC(=O)O[C@H]1CC[C@](C)(O)[C@]23OC(C)(C)[C@H]([C@H](OC(=O)/C=C/c4ccccc4)[C@H](OC(=O)c4ccccc4)[C@]12C)[C@H]3OC(=O)CCC(=O)N(C(=O)NC1CCCCC1)C1CCCCC1	0.19	> 60	56.4	72.8	15.8	19.5	24.9	27.4	36.1	90	3	3	–
CC(=O)O[C@H]1CC[C@](C)(O)[C@]23OC(C)(C)[C@H]([C@H](OC(=O)/C=C/c4ccccc4)[C@H](OC(=O)c4ccccc4)[C@]12C)[C@H]3OC(=O)c1cnccn1	1.74	> 60	> 60	86.2	2.3	4	9	3.7	8.8	20.6	–	–	66.3
